# The list is not random: actives were taken first. Their share in the collection is about 4.9%.
# STAT1 act: increases IFN-gamma driven STAT1 reporter signal; NIH 3T3 STAT1-luciferase reporter, luminescence; 100% = IFN-gamma alone, no compound; activation (% of control), % at 5.5 µM; hit rate 2.6% among 200,000; AID 932;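 active = activation above the screen-wide mean activation plus 3 SD, cut at about 130% in these data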;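 note: raw ratio to IFN-gamma control signal so 100% means no change and 0% no light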
# NF-kB expr up: compounds increasing NF-kB expression in human neuronal cells; hit rate 1.6% among 190,000; NF-kB reporter expression; stronger effect = higher value; fold change at 12.5 µM; AID 1239; in the data active = fold change above about 3.3
# STAT3 activator: increases IL-6 driven STAT3 reporter signal; activation (% of control), % at 5.6 µM; AID 871; hit rate 0.91% among 190,000; U3A cells, IL-6 STAT3-luciferase reporter, luminescence; 100% = signal with IL-6 EC80 alone;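 active = activation above the screen-wide mean of compound activation plus 3 SD, cut at about 130% in these data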;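 note: 0% = background luminescence of wells with medium and substrate only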
#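 Material: human U3A cells carrying STAT3-luciferase construct. Measured by: reporter luminescence signal. Timing: compound 1 h, then IL-6 6 h at 37 °C.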
# APP 5'UTR act: APP 5'UTR luciferase reporter activation | SH-SY5Y APP 5'UTR luciferase reporter, luminescence; zero percent = DMSO vehicle wells | activation, % at 2 µM | hit rate 1% among 190,000 | AID 1276;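 active = activation above a set limit, based on mean plus 3 SD of controls, cut at about 140% in these data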
# STAT3 inh: inhibitors of IL-6 induced STAT3 signaling; hit rate 0.89% among 190,000; inhibition, % at 5.5 µM; AID 862; U3A cells, IL-6 STAT3-luciferase reporter, luminescence; host cell line lacks STAT1;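 active = inhibition above the mean inhibition across all screened compounds plus 3 SD, cut at about 44% in these data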;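 note: 0% = DMSO only wells and 100% = 100 µM nifuroxazide control wells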
# STAT1 inh: STAT1 signaling inhibition. NIH 3T3 STAT1-luciferase reporter, IFN-gamma, luminescence. inhibition, % at 5.5 µM. hit rate 0.35% among 200,000;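 active = inhibition above a set limit, the mean inhibition across all tested compounds plus 3 SD, cut at about 34% in these data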;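 note: 0% = IFN-gamma with DMSO and 100% = IFN-gamma with 300 µM nifuroxazide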
# An asterisk follows results filed as active; x = not tested or not shown.
SMILES,STAT1 act,NF-kB expr up,STAT3 activator,APP 5'UTR act,STAT3 inh,STAT1 inh
COc1ccc(CCN(C)CC(O)c2ccccc2)cc1OC (configuration not stated),96,1,99,8,6,1
Cc1cccc(-n2ncc3c(N4CCC(C)CC4)ncnc32)c1,143*,4.3*,78,58,34,-47
CCOc1ccc(-c2nc(-c3cccnc3)no2)cc1,140*,6.8*,68,129,37,-44
Fc1cc(F)c2nc(Nc3nc4cc5c(cc4s3)OCO5)sc2c1,113,2.2,108,16,-13,-14
Cc1cccc(-c2nc(CS(=O)CC(=O)NC3CCCC3)c(C)o2)c1 (configuration not stated),106,1.1,98,7,8,-6
c1ccc2sc(NCC3CCCO3)nc2c1 (configuration not stated),136*,1.2,104,50,-2,-39
CCN(CC)CCCNC(=O)c1cc(-c2ccc(Cl)c(Cl)c2)on1,99,0.57,95,-9,15,1
Nc1nnc(SCC(=O)N2CCN(Cc3ccccc3)CC2)s1,83,1.1,96,-6,6,11
Cc1nn(CC2CC2)c(=O)n1-c1ccccc1F,96,1.2,100,7,4,4
CN(C(=O)COc1ccc(Cl)cc1)c1nnc(C23CC4CC(CC(C4)C2)C3)s1,103,1.2,x,4,x,-5
COCCN(C(=O)CSc1nnc(-c2ccccc2C)n1C)c1c(N)n(Cc2ccccc2)c(=O)[nH]c1=O,99,1,109,-7,-2,2
Cc1ccc2nc(NC(=O)c3ccccn3)sc2c1,19,1.2,15,-22,98*,89*
N#CCC(=O)Nc1ccc(C(=O)OCC(=O)c2ccc3c(c2)OCCO3)cc1,116,4.6*,84,112,22,-17
O=C(CCSc1ccccn1)Nc1ccc(Br)cc1,140*,3.4*,103,65,-1,-45
Cc1nn(C)cc1/C=N/NC(=S)Nc1ccccc1,118,3.4*,97,59,8,-20
CC(C)Oc1cc(O)c2c(=O)c(-c3ccc(O)cc3)coc2c1,128,9*,85,164*,17,-34
Cc1nn(-c2nc3ccccc3[nH]2)c(N)c1-c1ccc(Cl)cc1,114,1.9,109,106,-9,-16
Cc1ccc(-c2cc(N)n(Cc3ccc(Cl)cc3)n2)cc1,90,1.1,67,0,46*,12
Cc1ccc(-n2nc3ccc(NC(=O)C(C)C)cc3n2)cc1,135*,3.2,85,194*,22,-40
O=C(CCc1ccccc1)N1CCN(c2ccc([N+](=O)[O-])cc2)CC1,98,1,94,-2,12,2
Cc1nc2ccc(NC(=O)c3ccc(Br)o3)cc2s1,145*,3.4*,88,100,22,-52
C/C(=N\Nc1nc2ccccc2s1)c1ccc2c(c1)OCO2,121,3.4*,101,47,-4,-23
CC(Sc1nncs1)C(=O)Nc1ccc2c(c1)OCO2 (configuration not stated),105,1.3,103,-4,-1,-7
N#C/C(=N\Nc1ccc(S(=O)(=O)N2CCCCC2)cc1)C(N)=S,95,0.72,85,-12,17,6
Cc1nc(C)c(Cc2ccccc2Cl)c(=O)[nH]1,103,0.99,106,6,-9,-3
SMILES,STAT1 act,NF-kB expr up,STAT3 activator,APP 5'UTR act,STAT3 inh,STAT1 inh
Cc1ccc(-c2nn(-c3ccccc3)cc2C(=O)Nc2ccc(C(=O)O)cc2)cc1,130*,1.8,110,31,-7,-35
Cc1ccccc1NC(=S)N(Cc1ccccc1)Cc1cccs1,92,0.89,104,-16,-3,6
COc1nc(-c2ccc(C)cc2)ccc1-c1noc(-c2ccco2)n1,115,1.3,112,13,-12,-16
c1ccc(Cc2nn3c(C4COc5ccccc5O4)nnc3s2)cc1 (configuration not stated),104,1.7,135*,15,-41,-5
Cc1cc(N2CCC(C)CC2)n2ncc(-c3ccccc3)c2n1,132*,0.8,79,194*,29,-35
Cc1ccc(C(=O)Nc2ccc3c(c2)ncn3C)cc1,139*,3.5*,95,140*,7,-42
CCOc1ccc(CN2CCN(Cc3nc(C(C)C)cs3)CC2CCO)cc1 (configuration not stated),93,x,94,-8,12,6
Cc1cc(NCCN2CCOCC2)n2ncc(-c3ccc(Cl)cc3)c2n1,105,x,107,-2,-9,-5
COc1cccc(Oc2nnnn2-c2ccccc2)c1,131*,2,101,25,2,-34
Cc1nn(C)c(C)c1CNC(=O)Nc1ccc2c(c1)OCO2,120,1.7,101,13,1,-24
CSc1ccccc1-c1nnc(-c2ccc(Cl)cc2Cl)o1,122,2.9,93,6,16,-25
N/C(=N/OC(=O)c1ccccc1Cl)c1nonc1N,110,4.9*,92,19,13,-11
O=c1nc2c(-c3ccccc3F)n[nH]n2c2ccccc12,134*,1.7,123,5,-24,-37
Cc1cccc(/C=C2\CCC(=C3SCCCS3)C2=O)c1,90,2.4,84,172*,26,11
Fc1ccc(OCc2nc(-c3ccc(Br)o3)no2)c(F)c1,105,1.6,107,1,-4,-5
CC(=O)Oc1ccc(N(C(C)=O)S(=O)(=O)c2ccc(C)c([N+](=O)[O-])c2)cc1,89,0.95,95,-17,4,12
Cc1ccc(OCCN2CCN(C(=O)CCC(=O)Nc3nnc(C)s3)CC2)cc1,109,1.2,100,-8,4,-10
CC(=O)Nc1ccc(CN2CCc3c([nH]c4ccccc34)C2c2ccccn2)cc1 (configuration not stated),96,1.1,127,23,-25,4
O=C(Nc1ccc2c(c1)S(=O)(=O)N=C1CCCCCN12)c1ccccc1Cl,91,0.96,97,-1,11,8
CN1CCN(c2ccc(-c3ccc4ccccc4n3)cc2)CC1,11,0.34,9,-51,112*,95*
CCOc1ccc(-c2cc(C(=O)OC)[nH]n2)cc1,142*,2.7,100,58,1,-44
Cc1ccc(OCCn2cnc3c(N)ncnc32)cc1,129*,2.1,81,-4,26,-32
O=C(c1ccc(-c2ccc([N+](=O)[O-])cc2)o1)N1CCCCC1,128,4.8*,110,180*,-15,-32
COC(=O)[C@@H]1CCCN1C(=O)CCc1nnc(CCc2c[nH]c3ccccc23)o1,100,1.7,105,-19,-4,-1
Cc1cccc(C)c1NC(=O)C1CCCCN1C (configuration not stated),88,1,101,-1,2,13
